Efflux pump inh – antifungal efflux pump inhibition, Nile Red retention; AID 485275; S. cerevisiae Candida pump triplex; 330,000 compounds, 0.44% hits; inhibition, % at 10 µM;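 active = plate passing quality check with inhibition over a set limit, or well fluorescence over plate mean plus 4 SD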;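 note: Nile Red retained in pooled yeast measured as flow cytometry median fluorescence; higher means more Nile Red kept so more efflux inhibition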
RTF Ca sens inh – cardiac RTF calcium desensitization; P19429+P45379; inhibition, % at 7.15 µM; 340,000 compounds, 0.12% hits; IANBD-labeled cardiac RTF, Ca2+ fluorescence;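 active = inhibition above the mean inhibition of all tested compounds plus 3 SD, cut at about 17% in these data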;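 note: assay run at fixed EC70 calcium of 1.6 mM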
ARNT TACC3 PPI – disruptors of human ARNT/TACC3 interaction | Q9Y6A5 | AlphaScreen His-ARNT PAS-B/GST-TACC3 binding, luminescence; TACC3 fragment carries E629A point mutation | inhibition, % at 9.99 µM | 390,000 compounds, 0.66% hits | AID 623870;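 active = mean inhibition of replicates at least 50% and at least half of replicates each reaching 50%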
Mot1-301 SUMO – SUMOylation pathway inhibition by Mot1-301 growth rescue. S. cerevisiae Mot1-301 growth rescue, ATP luminescence, 38.5C; percent above DMSO median, 100 means doubled. growth rescue, % at 18.8 µM. 320,000 compounds, 1% hits. AID 2716;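 active = every valid replicate shows activation above 250% relative to neutral control wells; inactive = the rest, any valid replicate at or below 250%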
RTF Ca sens act – increases calcium sensitivity of human cardiac regulated thin filaments | 340,000 compounds, 0.24% hits | AID 493008 | IANBD-labeled TnC RTF fluorescence at EC20 calcium; 0% EC20 calcium, 100% full calcium | activation, % at 7.2 µM | P19429+P45379;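 active = activation above the mean over all tested compounds plus 3 SD, cut at about 30% in these data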;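 note: rise in fluorescence read as greater calcium sensitivity of cardiac thin filaments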
UCH37 DUB inh – inhibitors of human deubiquitinating enzyme UCH37; purified proteasome/UCH37, Ub-AMC cleavage fluorescence; inhibition, % (no concentration beside the values); 330,000 compounds, 0.33% hits; AID 588478;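 active = mean inhibition over replicate wells above about 20%, limit read from the data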
Target sequence (Q9Y5K5 whole entry, looked up): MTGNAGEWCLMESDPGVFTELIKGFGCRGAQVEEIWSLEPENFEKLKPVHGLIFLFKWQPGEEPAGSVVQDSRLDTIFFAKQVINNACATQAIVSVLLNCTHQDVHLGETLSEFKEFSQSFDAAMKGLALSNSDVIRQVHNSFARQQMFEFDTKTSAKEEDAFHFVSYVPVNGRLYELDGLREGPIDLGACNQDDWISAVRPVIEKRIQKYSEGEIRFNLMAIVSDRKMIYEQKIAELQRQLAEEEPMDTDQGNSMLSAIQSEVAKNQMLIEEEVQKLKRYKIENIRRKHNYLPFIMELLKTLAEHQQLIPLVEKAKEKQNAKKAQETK
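Material: human UCH37 enzyme supplied as purified proteasome complex. Measure: % inhibition of Ub-AMC cleavage fluorescence. Medium: pH 7.4 Tris-HCl (50 mM) with ovalbumin, ATP-MgCl2, DTT. Times: 30 min preincubation with enzyme, 25 min cleavage at room temperature. Detection: AMC fluorescence intensity at 355/460 nm.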
Yeast cmpd fluor – flagged as fluorescent in efflux inhibitor counter-screen; shares compounds with Efflux pump inh; S. cerevisiae AD/pABC3, compound fluorescence, flow cytometry; fluorescence ratio to DMSO, % at 10 µM; 1,700 compounds, 4% hits; AID 588517;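 active = fluorescence ratio to DMSO above its plate's cutoff, the plate mean ratio plus 5 SD, cut at about 210% in these data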;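 note: unstained yeast with no Nile Red so the signal is compound autofluorescence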
Mdr1 pump inh – inhibitors of Candida albicans Mdr1 efflux pump | shares compounds with Efflux pump inh | S. cerevisiae AD/CaMDR1, Nile Red efflux, flow cytometry | inhibition, % at 10 µM | 1,700 compounds, 1% hits | AID 588518; in the data active = inhibition above about 26%;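 note: higher means more Nile Red retained so more efflux inhibition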
CaCdr2 efflux inh – inhibitors of Candida albicans Cdr2 efflux pump | shares compounds with Efflux pump inh | S. cerevisiae AD/CaCDR2, Nile Red retention, flow cytometry | Nile Red retention ratio vs DMSO, % at 10 µM | 1,700 compounds, 4% hits; in the data active = Nile Red retention ratio vs DMSO above about 190%;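 note: higher ratio means more blocking of Cdr2 efflux of the dye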
CaCdr1 efflux inh – Candida Cdr1 efflux pump inhibition. shares compounds with Efflux pump inh. S. cerevisiae AD/CaCDR1, Nile Red efflux, flow cytometry. inhibition, % at 10 µM. 1,700 compounds, 1% hits. AID 588522;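 active = inhibition above the screen-wide mean plus twice its standard deviation, cut at about 32% in these data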
A number is an active result; i = inactive; nt = no result shown. Rows were chosen to be rich in hits. Some 2.1% of all compounds tested hit in one or more screens of this group.

SMILES	Efflux pump inh	RTF Ca sens inh	ARNT TACC3 PPI	Mot1-301 SUMO	RTF Ca sens act	UCH37 DUB inh	Yeast cmpd fluor	Mdr1 pump inh	CaCdr2 efflux inh	CaCdr1 efflux inh
COc1cccc(C(C(=O)NC(C)(C)C)N(C(=O)CCC(=O)Nc2cc(C)on2)C2CC2)c1OC (centres undefined)	i	i	i	i	i	i	i	i	i	i
O=c1c2c(-c3ccccc3)csc2ncn1N=Cc1cccc([N+](=O)[O-])c1O	nt	nt	nt	nt	nt	i	nt	nt	nt	nt
O=C(CCN1C(=O)/C(=C/c2ccc(F)cc2)SC1=S)NCCCn1ccnc1	2.1	i	i	i	i	i	i	i	i	i
N#C/C(=C/c1ccncc1)c1nc2ccccc2s1	i	i	i	i	i	i	i	i	i	i
COc1ccc(OC)c(NC(=O)NNC(=O)c2cc3occc3[nH]2)c1	1.2	i	i	i	i	i	i	i	i	i
CCc1ccc(C2=CC(c3cc(Br)ccc3F)n3ncnc3N2)cc1 (centres undefined)	0.9	i	i	i	i	i	i	i	i	i
Cc1cc(O)c(Sc2ncn[nH]2)cc1NS(=O)(=O)c1ccc(Cl)cc1	i	i	i	i	i	i	i	i	i	i
COc1ccccc1CN(Cc1cc2cc3c(cc2[nH]c1=O)OCCO3)Cc1nnnn1Cc1ccco1	1.4	i	i	i	i	i	i	i	i	i
CNC(=O)N(O)C1N(N=Cc2ccc(SC)cc2)C(=S)SC1(C)C (centres undefined)	nt	nt	nt	nt	nt	i	nt	nt	nt	nt
CC(C)(C)C1=Nn2c(nnc2-c2ccco2)SC1	i	i	i	i	i	i	nt	nt	nt	nt
CC(=NNC(N)=S)c1cc2ccc(O)cc2oc1=O	nt	nt	nt	nt	nt	i	nt	nt	nt	nt
COc1ccc(OC)c(/C=C/c2ccnc3ccccc23)c1	nt	i	i	nt	i	nt	nt	nt	nt	nt
COc1ccc(S(=O)(=O)/N=C2\C=C(Nc3ccc(O)cc3)C(=O)c3ccccc32)cc1	i	i	i	i	i	nt	nt	nt	nt	nt
CN1C(=O)c2cccc3c(Br)ccc(c23)C1=O	i	nt	nt	i	nt	i	nt	nt	nt	nt
CC(/C=C/c1ccco1)=NNC(=O)C1COc2ccccc2O1 (centres undefined)	nt	nt	nt	nt	nt	i	nt	nt	nt	nt
COc1ccc(N(C(=O)c2ccncc2)S(=O)(=O)c2ccccc2)cc1	i	i	i	i	i	i	nt	nt	nt	nt
COc1ccc(OC)c(-c2nc(C(N)=O)c3[nH]c(=O)n(-c4ccc(F)cc4)c3n2)c1	i	i	i	i	i	i	i	i	i	i
COc1ccc(C=NNC(=O)c2cccnc2)cc1CN1CCc2cc(OC)c(OC)cc2C1C (centres undefined)	nt	nt	nt	nt	nt	i	nt	nt	nt	nt
O=C(CCSc1nnc(-c2ccncc2)o1)Nc1cccc(Cl)c1	i	i	i	i	i	i	nt	nt	nt	nt
N#Cc1c(N=Cc2ccc(-c3ccc(C(=O)O)c(Cl)c3)o2)sc2c1CCCC2	nt	nt	nt	nt	nt	i	nt	nt	nt	nt
CC(=NNc1nc2ccccc2s1)c1cccs1	nt	nt	nt	nt	nt	i	nt	nt	nt	nt
O=C(NCCCN1CCOCC1)C(=O)c1c[nH]c2ccccc12	i	i	i	i	i	i	nt	nt	nt	nt
CCOC(=O)Cn1cnc2c(cnn2-c2ccc(Cl)cc2)c1=O	i	i	i	i	i	i	nt	nt	nt	nt
O=C(CN1C(=O)c2ccccc2S1(=O)=O)Nc1ccon1	1.1	i	i	i	i	nt	i	i	i	i
O=C(CNC(=O)c1ccco1)NN=Cc1ccccc1[N+](=O)[O-]	nt	nt	nt	nt	nt	i	nt	nt	nt	nt
O=C1C(NS(=O)(=O)c2ccc(Br)cc2)=C(N2CCCCC2)C(=O)c2ccccc21	i	i	i	i	i	i	nt	nt	nt	nt

Source: PubChem (several laboratories)
